Results taken from ChEMBL document CHEMBL4414574, “Structure-Based Discovery and Development of a Series of Potent and Selective Bromodomain and Extra-Terminal Protein Inhibitors” (J Med Chem, 2019).
pIC50: −log10 of the molar value. The source made the active and inactive calls. The rule behind the calls is not given here.

What was measured:
[1] = AUC (0 to infinity) in ICR mouse at 10 mg/kg, po administered via gavage measured after 0.25 to 24 hrs by UPLC/MS analysis; type: ADME, organism-based; set-up: dose 10 mg/kg, route oral, time infinity; conditions: in vivo
Outline: (§1)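 Male ICR mice were dosed orally in 1% DMSO/0.5% HPMC vehicle. Plasma (and brain, where stated) concentrations gave Tmax, Cmax, T1/2, AUC0-t and AUC0-inf.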

[2] = Half life in ICR mouse at 10 mg/kg, po administered via gavage measured after 0.25 to 24 hrs by UPLC/MS analysis; type: ADME, organism-based; conditions: in vivo
Outline: (§2)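 Male ICR mice dosed orally in 1% DMSO/0.5% HPMC vehicle; plasma or brain drug levels used to derive Tmax, Cmax, AUC0-t, AUC0-inf and T1/2.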

MM1.S = assay: Antiproliferative activity against human MM1S cells after 72 hrs by CCK8 or SRB assay; type: functional, cell-based
Outline: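 IC50 against MM.1S cell proliferation was taken as the mean of three independent experiments, each run in triplicate, reported with SEM.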

[3] = Half life in ICR mouse plasma at 50 mg/kg, po administered via gavage measured after 0.25 to 24 hrs by UPLC/MS analysis; type: ADME, organism-based; outline: as §2
[4] = molecular target: Bromodomain-containing protein 4 (Homo sapiens, UniProt O60885); assay: Displacement of 5-FITC labelled (+)-JQ1 from His6-tagged human BRD4 bromodomain 1 expressed in Escherichia coli BL21(DE3) )-codon plus-RIL cells incubated for 4 hrs in dark condition by fluorescence anisotropy binding assay
[5] = Cmax in ICR mouse at 10 mg/kg, po administered via gavage measured after 0.25 to 24 hrs by UPLC/MS analysis; type: ADME, organism-based; set-up: dose 10 mg/kg, route oral; conditions: in vivo; outline: as §2
[6] = molecular target: Bromodomain testis-specific protein (Homo sapiens) (UniProt Q58F21); assay: Binding affinity to human partial length BRDT bromodomain 2 (K250 to E382 residues) expressed in Escherichia coli BL21 cells assessed as residual binding level at 1 uM measured after 1 hr by quantitative PCR based BROMOscan assay relative to control
Outline: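 A BROMOScan competition-binding panel of 32 bromodomains was run at a single 1 μM compound concentration. Results are primary-screen 'Percent Control', where lower values indicate stronger binding.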

Cytochrome P450 2C19 = Cytochrome P450 2C19 (Homo sapiens, UniProt P33261); assay: Time-dependent inhibition of CYP2C19 in human liver microsomes at 10 uM using mephenytoin as substrate preincubated up to 30 mins followed by NADPH generating system addition and measured after 10 mins; type: ADME
Cytochrome P450 2C19, sequence (P33261 whole entry): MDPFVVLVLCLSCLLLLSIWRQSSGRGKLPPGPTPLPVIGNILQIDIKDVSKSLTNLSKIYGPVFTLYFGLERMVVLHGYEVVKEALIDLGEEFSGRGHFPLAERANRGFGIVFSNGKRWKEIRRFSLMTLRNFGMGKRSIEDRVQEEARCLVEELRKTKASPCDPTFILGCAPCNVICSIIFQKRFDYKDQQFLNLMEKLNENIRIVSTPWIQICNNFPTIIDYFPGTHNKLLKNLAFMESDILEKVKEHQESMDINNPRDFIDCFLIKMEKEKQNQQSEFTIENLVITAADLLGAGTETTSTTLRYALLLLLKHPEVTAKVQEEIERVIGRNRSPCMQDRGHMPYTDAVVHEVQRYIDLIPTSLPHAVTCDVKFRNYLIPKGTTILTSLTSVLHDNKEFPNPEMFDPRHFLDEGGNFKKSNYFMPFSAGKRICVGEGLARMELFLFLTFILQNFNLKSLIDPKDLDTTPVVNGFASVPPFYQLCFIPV
Outline: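 Human liver microsomes 0.2 mg/mL, 100 mM phosphate pH 7.4, 10 μM test compound, preincubated 0, 5, 10 and 30 min at 37 °C; then NADPH plus probe cocktail (5 μM midazolam, 50 μM testosterone, 5 μM dextromethorphan, 10 μM diclofenac, 50 μM phenacetin, 50 μM S-(+)-mephenytoin) added; 10 min reaction; kobs in units of 10^-4/min.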

MDA-MB-436 = assay: Antiproliferative activity against human MDA-MB-436 cells after 72 hrs by CCK8 or SRB assay; type: functional, cell-based
[7] = AUC (0 to t) in ICR mouse at 10 mg/kg, po administered via gavage measured after 0.25 to 24 hrs by UPLC/MS analysis; type: ADME, organism-based; set-up: time 0.25-24 hr, dose 10 mg/kg, route oral; conditions: in vivo; outline: as §1
MV4-11 = assay: Antitumor activity against human MV4-11 cells xenografted in Balb/c nude mouse assessed as tumor growth inhibition at 50 mg/kg, po administered once daily and measured twice a week by caliper method relative to control; type: functional; conditions: MV4-11, po, read-out: TGI
[8] = molecular target: E3 ubiquitin-protein ligase TRIM33 (Homo sapiens) (UniProt Q9UPN9); assay: Binding affinity to human partial length TRIM33 (D882 to A1087 residues) expressed in Escherichia coli BL21 cells assessed as residual binding level at 1 uM measured after 1 hr by quantitative PCR based BROMOscan assay relative to control
E3 ubiquitin-protein ligase TRIM33 (Homo sapiens), sequence (Q9UPN9 whole entry, the tested form may be a part): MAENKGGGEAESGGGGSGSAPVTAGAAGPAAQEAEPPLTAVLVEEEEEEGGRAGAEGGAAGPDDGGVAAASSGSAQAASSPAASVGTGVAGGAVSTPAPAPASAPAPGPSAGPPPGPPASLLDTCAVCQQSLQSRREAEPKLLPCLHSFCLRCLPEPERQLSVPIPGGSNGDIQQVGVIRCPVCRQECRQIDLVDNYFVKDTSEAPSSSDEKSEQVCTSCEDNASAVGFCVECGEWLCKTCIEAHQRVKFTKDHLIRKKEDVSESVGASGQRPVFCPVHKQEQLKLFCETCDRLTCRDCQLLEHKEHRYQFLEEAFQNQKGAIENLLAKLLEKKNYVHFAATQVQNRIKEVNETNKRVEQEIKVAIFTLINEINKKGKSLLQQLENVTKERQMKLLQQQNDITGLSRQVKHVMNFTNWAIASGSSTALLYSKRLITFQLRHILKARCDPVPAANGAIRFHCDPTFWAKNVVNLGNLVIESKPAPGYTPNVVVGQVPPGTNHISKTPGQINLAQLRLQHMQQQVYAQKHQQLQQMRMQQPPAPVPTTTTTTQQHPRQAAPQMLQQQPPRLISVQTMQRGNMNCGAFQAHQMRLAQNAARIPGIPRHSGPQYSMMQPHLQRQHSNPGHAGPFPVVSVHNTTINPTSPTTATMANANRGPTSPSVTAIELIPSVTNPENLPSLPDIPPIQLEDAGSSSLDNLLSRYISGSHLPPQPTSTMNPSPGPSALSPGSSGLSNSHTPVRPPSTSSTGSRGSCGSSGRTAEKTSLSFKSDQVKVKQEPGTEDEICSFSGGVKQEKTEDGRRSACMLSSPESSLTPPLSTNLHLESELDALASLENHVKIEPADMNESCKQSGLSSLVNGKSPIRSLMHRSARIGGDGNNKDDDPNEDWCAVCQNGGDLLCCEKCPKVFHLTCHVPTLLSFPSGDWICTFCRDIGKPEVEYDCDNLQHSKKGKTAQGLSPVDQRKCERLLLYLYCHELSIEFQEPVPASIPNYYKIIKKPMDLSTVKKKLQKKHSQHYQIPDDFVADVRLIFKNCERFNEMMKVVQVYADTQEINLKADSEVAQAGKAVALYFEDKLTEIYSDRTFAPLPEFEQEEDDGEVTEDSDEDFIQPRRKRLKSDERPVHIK
Outline: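 Bromodomain panel screen (32 bromodomains) run at 1 μM single concentration; primary binding reported as 'Percent Control', lower values meaning stronger interaction.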

[9] = AUC (0 to t) in rat plasma at 50 mg/kg, po; type: ADME, organism-based
Outline: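 Compound was given orally or intravenously in 1% DMSO/0.5% HPMC vehicle. Concentrations in plasma, or in brain where stated, gave Tmax, Cmax, T1/2, AUC0-t and AUC0-inf.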

[10] = Half life in mouse liver microsomes at 1 uM preincubated for 5 mins followed by NADPH addition and measured after 5 to 30 mins by LC/MS/MS analysis; type: ADME, Microsome; conditions: microsomes, 1 µM

Cc1ccc(-n2nc(C(=O)N3C[C@@H](C)N[C@@H](C)C3)nc2-c2ccc3c(c2)N(C2CCCC2)[C@H](C)C(=O)N3C)cc1
AUC(0-inf) [1]: 7390 ng·h/mL
half-life [2]: 2.1 h
pIC50 (MM1.S): 8.64
half-life [3]: 2.8 h
pIC50 [4]: 8.28
Cmax [5]: 1900 ng/mL
Activity [6]: < 5%
TDI (Cytochrome P450 2C19): Not Active
Activity (MDA-MB-436): Active
AUC(0-t) [7]: 7380 ng·h/mL
inhibition in vivo at 50 mg/kg (MV4-11): 95.6%
Activity [8]: 70 to 100%
AUC(0-t) [9]: 3820 ng·h/mL
t1/2 [10]: 3.22 h
